# Measurements of several laboratories.
# SIGMAR1: Sigma non-opioid intracellular receptor 1 (SIGMAR1, Homo sapiens, UniProt Q99720)
# Nectin-4: Nectin-4 (Homo sapiens, UniProt Q96NY8)
# PFF0160c E182D: Dihydroorotate dehydrogenase (quinone), mitochondrial (PFF0160c, Plasmodium falciparum, UniProt Q08210, E182D)
Compound,target,observed,action,method,measurement,value
N[C@@H](CC(=O)O)C(=O)O,"tar (Salmonella enterica, UniProt P02941, E302Q/E491Q)",binding,,,Kd,1000 nM
CC(C)NC[C@@H](O)COc1cccc2ccccc12,SIGMAR1,ligand displacement,,radioligand,Ki,344 nM
CCCC[C@@H]1NC(=O)[C@H](Cc2ccc(O)cc2)NC(=O)[C@@H]2CCCN2C(=O)[C@H](CC(=O)O)NC(=O)[C@H](C)NC(=O)[C@H](Cc2ccccc2)NC(=O)[C@@H]2CSCCC(=O)N3CN(CN(C3)C(=O)CCSC[C@@H](C(=O)N[C@@H](C)C(N)=O)NC1=O)C(=O)CCSC[C@H](NC(C)=O)C(=O)N[C@@H](CC(C)(C)C)C(=O)N1CCC[C@H]1C(=O)N[C@@H](CCC(=O)O)C(=O)N[C@H](CCCCNC(=O)CCc1cn(CCOCCOCCOCCOCCOCCC(=O)N[C@H]3CSCCC(=O)N4CN5CN(C4)C(=O)CCSC[C@H](NC(=O)[C@@H](CCC(=O)O)NC(=O)[C@H](Cc4cccc6ccccc46)NC(=O)[C@@H]4CCCN4C3=O)C(=O)N[C@@H](CC(C)C)C(=O)N[C@@H](CCCCNC(=N)N)C(=O)N[C@@H](CC(=O)O)C(=O)N[C@@H](Cc3c[nH]c4ccccc34)C(=O)N[C@@H](CO)C(=O)N[C@@H]([C@@H](C)O)C(=O)N3CCC[C@H]3C(=O)N3C[C@H](O)C[C@H]3C(=O)N[C@@H](Cc3c[nH]c4ccccc34)C(=O)N[C@H](C(N)=O)CSCCC5=O)nn1)C(=O)N1CCC[C@H]1C(=O)N[C@@H](Cc1ccc(O)cc1)C(=O)N2,Nectin-4,binding,,SPR,Kd,4.2 nM
Oc1cc(NC[C@H]2CCC[C@@H]2NCc2cc(Br)cc(Br)c2)nc2ccccc12,PFF0160c E182D,enzyme activity,inhibitor,absorbance,IC50,> 10000 nM
CCCC[C@@H]1NC(=O)[C@H](Cc2ccc(O)cc2)NC(=O)[C@@H]2CCCN2C(=O)[C@H](CC(=O)O)NC(=O)[C@H](C)NC(=O)[C@H](Cc2ccccc2)NC(=O)[C@@H]2CSCCC(=O)N3CN(CN(C3)C(=O)CCSC[C@@H](C(N)=O)NC1=O)C(=O)CCSCCC(=O)N[C@@H](CC(C)(C)C)C(=O)N1CCC[C@H]1C(=O)N[C@@H](CCC(=O)O)C(=O)N[C@H](CCCCNC(=O)CCc1cn(CCOCCOCCOCCN(CCOCCOCCOCCC(=O)N[C@H]3CSCCC(=O)N4CN5CN(C4)C(=O)CCSC[C@H](NC(=O)[C@@H](CC(=O)O)NC(=O)[C@H](Cc4cccc6ccccc46)NC(=O)[C@@H]4CCCN4C3=O)C(=O)N[C@@H](CCSC)C(=O)N[C@@H](CCCCNC(=N)N)C(=O)N[C@@H](CC(=O)O)C(=O)N[C@@H](Cc3c[nH]c4ccccc34)C(=O)N[C@@H](CO)C(=O)N[C@@H]([C@@H](C)O)C(=O)N3CCC[C@H]3C(=O)N3C[C@H](O)C[C@H]3C(=O)N[C@@H](Cc3c[nH]c4ccccc34)C(=O)N[C@H](C(N)=O)CSCCC5=O)CCOCCOCCOCCn3cc(CCC(=O)NCCCC[C@H]4NC(=O)[C@H](CCC(=O)O)NC(=O)[C@@H]5CCCN5C(=O)[C@H](CC(C)(C)C)NC(=O)CCSCCC(=O)N5CN6CN(C5)C(=O)CCSC[C@H](NC(=O)[C@H](Cc5ccc(O)cc5)NC(=O)[C@@H]5CCCN5C4=O)C(=O)N[C@@H](Cc4ccccc4)C(=O)N[C@@H](C)C(=O)N[C@@H](CC(=O)O)C(=O)N4CCC[C@H]4C(=O)N[C@@H](Cc4ccc(O)cc4)C(=O)N[C@@H](CCCC)C(=O)N[C@H](C(N)=O)CSCCC6=O)nn3)nn1)C(=O)N1CCC[C@H]1C(=O)N[C@@H](Cc1ccc(O)cc1)C(=O)N2,Nectin-4,binding,,SPR,Kd,2.3 nM
CCc1nc2nc(C)cc(Nc3cc(C)cc(C)c3)n2n1,PFF0160c E182D,enzyme activity,inhibitor,absorbance,IC50,8560 nM
N[C@@H](C[C@]1(C(=O)O)C[C@H]2OC[C@@H](O)[C@@H](O)[C@H]2O1)C(=O)O,"Glutamate receptor ionotropic, kainate 2 (Grik2, Rattus norvegicus, UniProt P42260, A518T/Y443F)",ligand displacement,,radioligand,Ki,972 nM
COc1cc(Nc2ccnc3cc(-c4ccncc4)ccc23)cc(OC)c1OC,PFF0160c E182D,enzyme activity,inhibitor,absorbance,IC50,1510 nM
CCCC[C@@H]1NC(=O)[C@H](Cc2ccc(O)cc2)NC(=O)[C@@H]2CCCN2C(=O)[C@H](CC(=O)O)NC(=O)[C@H](C)NC(=O)[C@H](Cc2ccccc2)NC(=O)[C@@H]2CSCCC(=O)N3CN(CN(C3)C(=O)CCSC[C@H](NC(C)=O)C(=O)N[C@@H](CC(C)(C)C)C(=O)N3CCC[C@H]3C(=O)N[C@@H](CCC(=O)O)C(=O)N[C@H](CCCCNC(=O)CCc3cn(CCOCCOCCOCCOCCOCCC(=O)N[C@H]4CSCCC(=O)N5CN6CN(C5)C(=O)CCSC[C@H](NC(=O)[C@@H](CC(=O)O)NC(=O)[C@H](Cc5cccc7ccccc57)NC(=O)[C@@H]5CCCN5C4=O)C(=O)N[C@@H](CCSC)C(=O)N[C@@H](CCCCNC(=N)N)C(=O)N[C@@H](CC(=O)O)C(=O)N[C@@H](Cc4c[nH]c5ccccc45)C(=O)N[C@@H](CO)C(=O)N[C@@H]([C@@H](C)O)C(=O)N4CCC[C@H]4C(=O)N4C[C@H](O)C[C@H]4C(=O)N[C@@H](Cc4c[nH]c5ccccc45)C(=O)N[C@H](C(N)=O)CSCCC6=O)nn3)C(=O)N3CCC[C@H]3C(=O)N[C@@H](Cc3ccc(O)cc3)C(=O)N2)C(=O)CCSC[C@@H](C(N)=O)NC1=O,Nectin-4,binding,,SPR,Kd,2 nM
Fc1ccc([C@@H]2CCNC[C@H]2COc2ccc3c(c2)OCO3)cc1,SIGMAR1,ligand displacement,,radioligand,Ki,365 nM
CCC(c1ccccc1)c1nn2c(-c3cccs3)nnc2s1 (stereo not drawn),"Dihydroorotate dehydrogenase (quinone), mitochondrial (PFF0160c, Plasmodium falciparum, UniProt Q08210)",enzyme activity,inhibitor,absorbance,IC50,158 nM
CCCC[C@@H]1NC(=O)[C@H](Cc2ccc(O)cc2)NC(=O)[C@@H]2CCCN2C(=O)[C@H](CC(=O)O)NC(=O)[C@H](C)NC(=O)[C@H](Cc2ccccc2)NC(=O)[C@@H]2CSCCC(=O)N3CN(CN(C3)C(=O)CCSCCC(=O)N[C@@H](CC(C)(C)C)C(=O)N3CCC[C@H]3C(=O)N[C@@H](CCC(=O)O)C(=O)N[C@H](CCCCNC(=O)CCc3cn(CCOCCOCCOCCN(CCOCCOCCOCCC(=O)N[C@H]4CSCCC(=O)N5CN6CN(C5)C(=O)CCSC[C@H](NC(=O)[C@@H](CC(=O)O)NC(=O)[C@H](Cc5cccc7ccccc57)NC(=O)[C@@H]5CCCN5C4=O)C(=O)N[C@@H](CCSC)C(=O)N[C@@H](CCCCNC(=N)N)C(=O)N[C@@H](CC(=O)O)C(=O)N[C@@H](Cc4c[nH]c5ccccc45)C(=O)N[C@@H](CO)C(=O)N[C@@H]([C@@H](C)O)C(=O)N4CCC[C@H]4C(=O)N4C[C@H](O)C[C@H]4C(=O)N[C@@H](Cc4c[nH]c5ccccc45)C(=O)N[C@H](C(N)=O)CSCCC6=O)CCOCCOCCOCCn4cc(CCC(=O)NCCCC[C@H]5NC(=O)[C@H](CCC(=O)O)NC(=O)[C@@H]6CCCN6C(=O)[C@H](CC(C)(C)C)NC(=O)CCSCCC(=O)N6CN7CN(C6)C(=O)CCSC[C@H](NC(=O)[C@H](Cc6ccc(O)cc6)NC(=O)[C@@H]6CCCN6C5=O)C(=O)N[C@@H](Cc5ccccc5)C(=O)N[C@@H](C)C(=O)N[C@@H](CC(=O)O)C(=O)N5CCC[C@H]5C(=O)N[C@@H](Cc5ccc(O)cc5)C(=O)N[C@@H](CCCC)C(=O)NCCSCCC7=O)nn4)nn3)C(=O)N3CCC[C@H]3C(=O)N[C@@H](Cc3ccc(O)cc3)C(=O)N2)C(=O)CCSCCNC1=O,Nectin-4,binding,,SPR,Kd,4 nM
COc1cc2c(cc1OC)CN(CCc1ccc(NC(=O)c3cc(OC)c(OC)cc3NC(=O)c3cnc4ccccc4c3)cc1)CC2,SIGMAR1,ligand displacement,,radioligand,Ki,472 nM
CCCC[C@@H]1NC(=O)[C@H](Cc2ccc(O)cc2)NC(=O)[C@@H]2CCCN2C(=O)[C@H](CC(=O)O)NC(=O)[C@H](C)NC(=O)[C@H](Cc2ccccc2)NC(=O)[C@@H]2CSCCC(=O)N3CN(CN(C3)C(=O)CCSC[C@@H](C(=O)N[C@@H](CNC(=O)CCc3cn(CCOCCOCCOCCN(CCOCCOCCOCCC(=O)N[C@H]4CSCCC(=O)N5CN6CN(C5)C(=O)CCSC[C@H](NC(=O)[C@@H](CC(=O)O)NC(=O)[C@H](Cc5cccc7ccccc57)NC(=O)[C@@H]5CCCN5C4=O)C(=O)N[C@@H](CCSC)C(=O)N[C@@H](CCCCNC(=N)N)C(=O)N[C@@H](CC(=O)O)C(=O)N[C@@H](Cc4c[nH]c5ccccc45)C(=O)N[C@@H](CO)C(=O)N[C@@H]([C@@H](C)O)C(=O)N4CCC[C@H]4C(=O)N4C[C@H](O)C[C@H]4C(=O)N[C@@H](Cc4c[nH]c5ccccc45)C(=O)N[C@H](C(N)=O)CSCCC6=O)CCOCCOCCOCCn4cc(CCC(=O)NC[C@H](NC(=O)[C@@H]5CSCCC(=O)N6CN7CN(C6)C(=O)CCSC[C@H](NC(=O)[C@H](Cc6ccc(O)cc6)NC(=O)[C@@H]6CCCN6C(=O)[C@@H](C)NC(=O)[C@H](CCC(=O)O)NC(=O)[C@@H]6CCCN6C(=O)[C@H](CC(C)(C)C)NC(=O)[C@@H](NC(C)=O)CSCCC7=O)C(=O)N[C@@H](Cc6ccccc6)C(=O)N[C@@H](C)C(=O)N[C@@H](CC(=O)O)C(=O)N6CCC[C@H]6C(=O)N[C@@H](Cc6ccc(O)cc6)C(=O)N[C@@H](CCCC)C(=O)N5)C(N)=O)nn4)nn3)C(N)=O)NC1=O)C(=O)CCSC[C@H](NC(C)=O)C(=O)N[C@@H](CC(C)(C)C)C(=O)N1CCC[C@H]1C(=O)N[C@@H](CCC(=O)O)C(=O)N[C@H](C)C(=O)N1CCC[C@H]1C(=O)N[C@@H](Cc1ccc(O)cc1)C(=O)N2,Nectin-4,binding,,SPR,Kd,3.7 nM
COc1cc2c(cc1OC)C(=O)C(CC1CCN(Cc3ccccc3)CC1)C2 (stereo not drawn),SIGMAR1,ligand displacement,,radioligand,Ki,19.1 nM
